ChEMBL document CHEMBL4261628, “1H-pyrrolo[2,3-b]pyridine: A new scaffold for human neutrophil elastase (HNE) inhibitors” (Bioorg Med Chem, 2018)
Active and inactive are the calls of the source. The rule behind the calls is not given here.

target: T1, Neutrophil elastase (Homo sapiens) (UniProt P08246); experiment: Inhibition of human neutrophil elastase at 50 uM using N-methylsuccinyl-Ala-Ala-Pro-Val-7-amino-4-methylcoumarin as substrate measured every 30 secs for 10 mins by fluorescence assay
T1 sequence (whole entry): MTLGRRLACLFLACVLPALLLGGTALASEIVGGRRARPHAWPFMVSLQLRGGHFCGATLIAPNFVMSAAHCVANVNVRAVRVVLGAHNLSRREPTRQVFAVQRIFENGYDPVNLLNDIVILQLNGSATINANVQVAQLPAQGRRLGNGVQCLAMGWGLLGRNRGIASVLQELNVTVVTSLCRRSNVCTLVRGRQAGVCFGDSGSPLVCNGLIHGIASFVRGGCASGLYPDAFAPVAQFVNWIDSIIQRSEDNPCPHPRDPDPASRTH
In short: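 HNE (20 mU/mL) in 200 mM Tris-HCl pH 7.5 with 0.01% BSA and 0.05% Tween-20. Compound from 5 mM DMSO stock, 1% DMSO final, tested up to 50 µM. Reaction started with 25 µM final substrate. Fluorescence read at ex 355/em 460 nm, 25 °C. No inhibition at 50 µM is reported as N.A.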

| Structure (SMILES) | inhibition |
| --- | --- |
| N#Cc1cn(CC(=O)Nc2ccccc2)c2ncccc12 | inactive |
| Cc1cccc(C(=O)n2cc(-c3ccsc3)c3cccnc32)c1 | inactive |
| Cn1cc(C(=O)Nc2ccccc2)c2cccnc21 | inactive |
| CCOC(=O)c1cn(CC(=O)Nc2ccccc2)c2ncccc12 | inactive |
| Cc1cccc(C(=O)n2ccc3cccnc32)c1 | inactive |

system: not listed separately; experiment: Half life in 0.05 M phosphate buffer of pH 7.3 at 25 degC by spectrophotometric analysis; type: physicochemical

| Structure (SMILES) | half-life [h] |
| --- | --- |
| CCOC(=O)c1cn(C(=O)c2cccc(C)c2)c2ncccc12 | 3.5 |
| N#Cc1cn(C(=O)C2CC2)c2ncccc12 | 6.8 |
| Cc1cccc(C(=O)n2cc([N+](=O)[O-])c3cccnc32)c1 | 0.4 |
| Cc1cccc(C(=O)n2cc(C(=O)Nc3ccccc3)c3cccnc32)c1 | 3.4 |
| CCOC(=O)c1cn(C(=O)c2ccc(C)cc2)c2ncccc12 | 4.3 |
| CCCCC(=O)n1cc(C#N)c2cccnc21 | 1.9 |
| CCOC(=O)c1cn(C(=O)C2CC2)c2ncccc12 | 14.4 |
| Cc1cccc(C(=O)n2cc(C#N)c3cccnc32)c1 | 1.9 |
| Cc1ccc(C(=O)n2cc(C#N)c3cccnc32)cc1 | 2.6 |
| Cc1cccc(C(=O)n2cc(-c3nc(C)no3)c3cccnc32)c1 | 2.4 |
